Laboratory results as given in ChEMBL document CHEMBL1811853, “Design and evaluation of 3-aminopyrazolopyridinone kinase inhibitors inspired by the natural product indirubin” (Bioorg Med Chem, 2011).

Tests used:
[1] = target: MAP kinase-activated protein kinase 2 (Homo sapiens, UniProt P49137); test: Inhibition of MAPKAPK2 at 30 uM by microfluidic mobility shift assay
Method in brief: (§1)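 Single-concentration screen, singlicate, 30 uM final (diluted from 1 mM DMSO solutions), fluorescently tagged peptide substrate appropriate to each kinase, ATP at apparent Km for each protein. Phosphorylated and unphosphorylated peptides separated electrophoretically; conversion is the phosphorylated peak area over the sum of both peaks. No-inhibitor and no-ATP controls; H89 reference on each plate.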

[2] = target: Ribosomal protein S6 kinase alpha-1 (Homo sapiens) (UniProt Q15418); test: Inhibition of RSK1 at 30 uM by microfluidic mobility shift assay; method in brief: as §1
[3] = target: T1, MAP kinase-activated protein kinase 5 (Homo sapiens) (UniProt Q8IW41); test: Inhibition of PRAK1 at 30 uM by microfluidic mobility shift assay; method in brief: as §1
T1 sequence (whole entry): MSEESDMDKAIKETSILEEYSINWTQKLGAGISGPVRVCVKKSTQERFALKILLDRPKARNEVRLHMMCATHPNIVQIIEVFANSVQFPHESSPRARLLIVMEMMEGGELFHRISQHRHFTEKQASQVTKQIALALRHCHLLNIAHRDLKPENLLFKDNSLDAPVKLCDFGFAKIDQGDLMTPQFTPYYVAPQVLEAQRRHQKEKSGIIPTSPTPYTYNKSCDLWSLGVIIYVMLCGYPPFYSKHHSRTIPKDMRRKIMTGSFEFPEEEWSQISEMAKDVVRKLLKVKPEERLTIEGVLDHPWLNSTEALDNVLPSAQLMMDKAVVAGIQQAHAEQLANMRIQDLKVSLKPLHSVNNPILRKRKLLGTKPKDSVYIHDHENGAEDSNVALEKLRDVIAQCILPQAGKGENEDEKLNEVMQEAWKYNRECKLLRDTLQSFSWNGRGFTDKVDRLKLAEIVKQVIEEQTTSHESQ

[4] = target: T2, Serine/threonine-protein kinase D2 (Homo sapiens) (UniProt Q9BZL6); test: Inhibition of PKD2 at 30 uM by microfluidic mobility shift assay; method in brief: as §1
T2 sequence (whole entry): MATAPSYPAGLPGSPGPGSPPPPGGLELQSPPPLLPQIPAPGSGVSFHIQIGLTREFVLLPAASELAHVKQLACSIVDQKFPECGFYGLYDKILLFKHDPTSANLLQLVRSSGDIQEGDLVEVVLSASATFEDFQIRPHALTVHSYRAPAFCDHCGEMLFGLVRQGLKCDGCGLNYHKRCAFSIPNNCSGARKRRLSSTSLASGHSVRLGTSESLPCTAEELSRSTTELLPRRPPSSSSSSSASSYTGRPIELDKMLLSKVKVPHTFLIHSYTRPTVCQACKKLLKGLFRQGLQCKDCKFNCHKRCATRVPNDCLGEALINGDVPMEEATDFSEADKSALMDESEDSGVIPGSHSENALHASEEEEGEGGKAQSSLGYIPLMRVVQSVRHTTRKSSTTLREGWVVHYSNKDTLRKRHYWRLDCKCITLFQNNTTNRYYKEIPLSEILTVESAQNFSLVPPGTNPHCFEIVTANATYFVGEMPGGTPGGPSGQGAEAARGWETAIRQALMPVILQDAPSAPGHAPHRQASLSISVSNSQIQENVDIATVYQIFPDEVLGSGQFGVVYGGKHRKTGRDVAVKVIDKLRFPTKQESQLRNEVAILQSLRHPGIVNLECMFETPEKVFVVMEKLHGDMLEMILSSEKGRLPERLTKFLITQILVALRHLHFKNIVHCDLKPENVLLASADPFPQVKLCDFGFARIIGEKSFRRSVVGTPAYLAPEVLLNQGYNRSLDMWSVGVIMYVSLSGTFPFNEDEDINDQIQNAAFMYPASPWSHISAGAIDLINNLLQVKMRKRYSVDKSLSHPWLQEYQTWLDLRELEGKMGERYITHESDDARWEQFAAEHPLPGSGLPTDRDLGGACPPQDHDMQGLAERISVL

[5] = target: Tyrosine-protein kinase Lyn (Homo sapiens, UniProt P07948); test: Inhibition of LYN at 30 uM by microfluidic mobility shift assay; method in brief: as §1
[6] = target: Tyrosine-protein kinase Lck (Homo sapiens, UniProt P06239); test: Inhibition of LCK at 30 uM by microfluidic mobility shift assay; method in brief: as §1
[7] = target: Proto-oncogene tyrosine-protein kinase Src (Homo sapiens, UniProt P12931); test: Inhibition of SRC at 30 uM by microfluidic mobility shift assay; method in brief: as §1
[8] = target: Mitogen-activated protein kinase 1 (Homo sapiens) (UniProt P28482); test: Inhibition of ERK2 at 30 uM by microfluidic mobility shift assay; method in brief: as §1
[9] = target: Insulin receptor (Homo sapiens) (UniProt P06213); test: Inhibition of INSR at 30 uM by microfluidic mobility shift assay; method in brief: as §1
Insulin receptor (Homo sapiens), sequence (P06213 28-758 limits assumed): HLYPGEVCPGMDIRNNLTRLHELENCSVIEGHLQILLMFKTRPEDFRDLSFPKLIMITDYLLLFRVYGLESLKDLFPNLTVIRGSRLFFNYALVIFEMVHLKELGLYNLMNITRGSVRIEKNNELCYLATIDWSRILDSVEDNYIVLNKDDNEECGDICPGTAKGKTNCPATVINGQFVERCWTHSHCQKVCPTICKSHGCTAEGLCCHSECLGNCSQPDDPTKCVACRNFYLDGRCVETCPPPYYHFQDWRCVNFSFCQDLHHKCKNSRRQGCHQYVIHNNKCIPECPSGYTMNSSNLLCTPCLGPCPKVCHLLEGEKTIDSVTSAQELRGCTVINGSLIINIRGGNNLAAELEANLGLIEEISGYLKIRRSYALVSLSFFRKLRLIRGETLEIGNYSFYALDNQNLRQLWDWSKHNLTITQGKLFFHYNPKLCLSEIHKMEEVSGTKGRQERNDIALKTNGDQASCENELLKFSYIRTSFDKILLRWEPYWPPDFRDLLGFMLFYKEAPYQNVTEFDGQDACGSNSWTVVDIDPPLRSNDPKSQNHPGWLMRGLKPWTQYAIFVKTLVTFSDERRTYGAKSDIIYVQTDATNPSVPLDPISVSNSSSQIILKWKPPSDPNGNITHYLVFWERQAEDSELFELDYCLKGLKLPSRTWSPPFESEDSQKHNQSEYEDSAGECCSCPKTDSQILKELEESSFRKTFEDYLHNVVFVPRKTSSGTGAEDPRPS
Insulin receptor (Homo sapiens), sequence (P06213 763-1382 limits assumed): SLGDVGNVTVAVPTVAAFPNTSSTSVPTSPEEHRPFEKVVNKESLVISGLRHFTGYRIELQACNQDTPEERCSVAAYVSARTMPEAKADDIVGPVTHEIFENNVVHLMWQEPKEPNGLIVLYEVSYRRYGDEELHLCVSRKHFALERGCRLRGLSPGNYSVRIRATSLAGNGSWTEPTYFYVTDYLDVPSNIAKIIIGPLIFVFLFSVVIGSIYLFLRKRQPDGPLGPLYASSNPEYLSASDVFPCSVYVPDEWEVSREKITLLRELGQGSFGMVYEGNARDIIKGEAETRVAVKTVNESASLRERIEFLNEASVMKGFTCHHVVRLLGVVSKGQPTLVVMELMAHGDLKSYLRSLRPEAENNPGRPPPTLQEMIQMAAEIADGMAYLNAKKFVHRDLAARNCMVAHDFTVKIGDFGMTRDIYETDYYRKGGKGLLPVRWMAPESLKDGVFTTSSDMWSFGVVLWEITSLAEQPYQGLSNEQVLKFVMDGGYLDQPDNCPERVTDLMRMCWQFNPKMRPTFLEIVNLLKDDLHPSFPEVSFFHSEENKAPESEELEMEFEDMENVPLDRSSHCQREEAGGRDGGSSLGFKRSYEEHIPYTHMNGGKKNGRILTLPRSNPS

Mitogen-activated protein kinase 1 (Homo sapiens), sequence (P28482 whole entry): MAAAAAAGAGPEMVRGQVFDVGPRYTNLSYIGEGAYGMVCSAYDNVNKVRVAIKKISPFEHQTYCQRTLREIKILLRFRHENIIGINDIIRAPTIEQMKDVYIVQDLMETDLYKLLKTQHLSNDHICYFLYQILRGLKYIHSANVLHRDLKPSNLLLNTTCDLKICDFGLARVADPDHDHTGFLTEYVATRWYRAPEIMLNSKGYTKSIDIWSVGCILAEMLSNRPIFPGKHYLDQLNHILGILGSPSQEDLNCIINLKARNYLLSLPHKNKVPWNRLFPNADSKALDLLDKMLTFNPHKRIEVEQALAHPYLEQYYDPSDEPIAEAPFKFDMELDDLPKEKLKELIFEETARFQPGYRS
Tyrosine-protein kinase Lyn, sequence (P07948 2-512 limits assumed): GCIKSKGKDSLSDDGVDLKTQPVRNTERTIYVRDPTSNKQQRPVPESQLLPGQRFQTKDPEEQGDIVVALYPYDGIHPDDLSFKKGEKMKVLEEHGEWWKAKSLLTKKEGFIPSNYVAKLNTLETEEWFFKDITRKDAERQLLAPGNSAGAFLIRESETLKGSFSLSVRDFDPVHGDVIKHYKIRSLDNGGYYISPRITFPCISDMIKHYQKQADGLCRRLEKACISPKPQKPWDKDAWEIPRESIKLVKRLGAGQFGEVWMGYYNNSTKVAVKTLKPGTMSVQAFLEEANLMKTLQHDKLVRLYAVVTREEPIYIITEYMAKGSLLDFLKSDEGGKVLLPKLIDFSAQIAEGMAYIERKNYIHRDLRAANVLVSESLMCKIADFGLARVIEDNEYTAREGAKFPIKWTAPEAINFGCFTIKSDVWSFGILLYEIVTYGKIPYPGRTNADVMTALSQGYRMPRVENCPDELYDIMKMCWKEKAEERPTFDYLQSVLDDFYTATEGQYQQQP
Ribosomal protein S6 kinase alpha-1 (Homo sapiens), sequence (Q15418 whole entry): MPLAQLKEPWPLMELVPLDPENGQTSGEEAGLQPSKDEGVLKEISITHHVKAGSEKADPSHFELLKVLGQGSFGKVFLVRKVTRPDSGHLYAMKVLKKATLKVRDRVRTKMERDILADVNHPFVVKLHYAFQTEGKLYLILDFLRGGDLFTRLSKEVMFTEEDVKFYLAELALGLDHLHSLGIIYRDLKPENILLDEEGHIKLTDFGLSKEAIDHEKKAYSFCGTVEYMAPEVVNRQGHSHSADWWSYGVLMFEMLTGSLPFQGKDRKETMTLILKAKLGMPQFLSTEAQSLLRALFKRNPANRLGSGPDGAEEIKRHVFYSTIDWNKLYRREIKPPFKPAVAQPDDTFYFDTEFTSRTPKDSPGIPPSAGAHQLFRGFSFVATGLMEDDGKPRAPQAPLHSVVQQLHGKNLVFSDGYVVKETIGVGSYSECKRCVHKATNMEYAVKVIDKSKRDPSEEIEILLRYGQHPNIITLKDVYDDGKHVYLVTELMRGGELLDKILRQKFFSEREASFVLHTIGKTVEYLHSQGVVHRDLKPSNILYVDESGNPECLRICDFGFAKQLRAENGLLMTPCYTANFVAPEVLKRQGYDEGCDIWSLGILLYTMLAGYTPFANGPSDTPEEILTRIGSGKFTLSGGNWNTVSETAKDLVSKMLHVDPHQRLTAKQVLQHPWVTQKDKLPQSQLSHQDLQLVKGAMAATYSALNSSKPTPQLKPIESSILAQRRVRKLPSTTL
MAP kinase-activated protein kinase 2, sequence (P49137 whole entry, looked up): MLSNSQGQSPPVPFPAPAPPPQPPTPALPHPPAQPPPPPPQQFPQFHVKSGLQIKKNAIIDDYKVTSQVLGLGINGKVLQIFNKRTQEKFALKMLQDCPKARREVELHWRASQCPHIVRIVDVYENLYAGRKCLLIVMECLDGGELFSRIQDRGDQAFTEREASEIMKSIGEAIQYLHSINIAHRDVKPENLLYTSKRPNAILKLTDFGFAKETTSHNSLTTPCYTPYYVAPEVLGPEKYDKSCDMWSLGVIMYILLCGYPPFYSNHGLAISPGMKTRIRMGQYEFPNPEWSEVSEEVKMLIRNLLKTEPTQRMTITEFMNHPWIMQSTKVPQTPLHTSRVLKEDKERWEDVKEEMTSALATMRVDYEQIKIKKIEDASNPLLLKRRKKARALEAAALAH
Tyrosine-protein kinase Lck, sequence (P06239 2-509 limits assumed): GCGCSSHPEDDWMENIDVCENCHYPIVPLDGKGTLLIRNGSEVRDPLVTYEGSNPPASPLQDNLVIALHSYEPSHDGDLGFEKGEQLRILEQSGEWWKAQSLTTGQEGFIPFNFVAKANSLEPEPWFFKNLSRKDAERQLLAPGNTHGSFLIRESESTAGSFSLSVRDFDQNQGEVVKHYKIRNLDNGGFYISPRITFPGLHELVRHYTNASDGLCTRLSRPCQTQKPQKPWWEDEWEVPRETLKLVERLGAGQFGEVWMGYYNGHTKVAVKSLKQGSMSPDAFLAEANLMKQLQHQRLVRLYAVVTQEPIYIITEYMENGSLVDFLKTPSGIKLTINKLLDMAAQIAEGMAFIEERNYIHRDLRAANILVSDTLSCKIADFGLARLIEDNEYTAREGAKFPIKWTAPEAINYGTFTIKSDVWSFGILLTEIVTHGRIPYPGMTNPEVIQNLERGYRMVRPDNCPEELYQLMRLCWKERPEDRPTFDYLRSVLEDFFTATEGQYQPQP
Proto-oncogene tyrosine-protein kinase Src, sequence (P12931 2-536 limits assumed): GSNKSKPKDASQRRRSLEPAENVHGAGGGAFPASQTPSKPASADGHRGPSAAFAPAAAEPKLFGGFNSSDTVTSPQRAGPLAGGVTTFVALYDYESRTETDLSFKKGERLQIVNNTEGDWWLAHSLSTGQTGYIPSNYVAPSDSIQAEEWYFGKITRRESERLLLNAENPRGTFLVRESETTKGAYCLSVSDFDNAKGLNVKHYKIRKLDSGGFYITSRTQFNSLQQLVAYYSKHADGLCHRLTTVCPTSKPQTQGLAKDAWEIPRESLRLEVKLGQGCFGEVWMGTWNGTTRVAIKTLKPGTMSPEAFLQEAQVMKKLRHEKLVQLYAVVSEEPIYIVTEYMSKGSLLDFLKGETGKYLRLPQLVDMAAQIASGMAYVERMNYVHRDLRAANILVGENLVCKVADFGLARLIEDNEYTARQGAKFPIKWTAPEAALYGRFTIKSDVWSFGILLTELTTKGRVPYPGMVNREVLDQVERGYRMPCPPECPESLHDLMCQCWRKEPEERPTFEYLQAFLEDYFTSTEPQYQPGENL

Row | Structure (SMILES) | inhibition [1] | inhibition [2] | inhibition [3] | inhibition [4] | inhibition [5] | inhibition [6] | inhibition [7] | inhibition [8] | inhibition [9]
1 | Nc1n[nH]c2cc(-c3ccccn3)[nH]c(=O)c12 | 41% | 24% | 18% | 33% | 49% | 56% | 63% | 12% | 34%
2 | COc1ccccc1-c1cc2nn(-c3ccccc3)c(N)c2c(=O)[nH]1 | -1% | 3% | 6% | 20% | 86% | 72% | 87% | 13% | -2%
3 | CC(=O)Nc1nn(C)c2cc(-c3ccc(N4CCN(C)CC4)cc3)[nH]c(=O)c12 | 5% | 16% | 6% | 13% | 8% | 10% | 20% | 4% | 2%
4 | COCCNc1nc(C)cc2c1c(N)nn2C | 6% | -4% | 5% | 4% | 6% | 1% | 2% | 8% | 0%
5 | CN1CCN(c2ccc(-c3cc4nn(-c5ccccc5)c(N)c4c(=O)[nH]3)cc2)CC1 | 4% | 19% | 4% | 15% | 100% | 100% | 99% | 7% | 8%
6 | Cn1nc(N)c2c(=O)[nH]c(-c3ccccn3)cc21 | 36% | 9% | 9% | 17% | 10% | 21% | 18% | 9% | 16%
7 | Cc1nc(N)c2c(=O)[nH]c(C)cc2n1 | 18% | – | 1% | 6% | 7% | 5% | 9% | 3% | 3%
8 | Nc1c2c(=O)[nH]c(-c3ccccc3)cc2nn1-c1ccccn1 | 6% | 5% | -1% | 16% | 40% | 15% | 37% | 0% | 5%
9 | COc1cccc(-c2cc3[nH]nc(N)c3c(=O)[nH]2)c1 | 56% | 20% | 10% | 17% | 49% | 48% | 62% | 15% | 20%
10 | COc1ccc(-c2cc3[nH]nc(N)c3c(=O)[nH]2)cc1 | 59% | 7% | 7% | 28% | 56% | 54% | 59% | 12% | 6%
11 | COc1ccc(-c2c(C)[nH]c(=O)c3c(N)nn(C)c23)cc1 | 24% | 18% | 13% | 21% | 19% | 11% | 15% | 7% | 2%
12 | Cn1nc2c3c(nc(-c4ccccc4)cc31)NCC(=O)N2 | 8% | 0% | 3% | 17% | 6% | 6% | 22% | 2% | 2%
13 | CC(C)(C)c1cc2nn(-c3ccccc3)c(N)c2c(=O)[nH]1 | 6% | 5% | 2% | 15% | 8% | 8% | 7% | 18% | 4%
14 | Nc1n[nH]c2cc(-c3cccnc3)[nH]c(=O)c12 | 40% | 11% | 12% | 26% | 39% | 34% | 46% | 14% | 7%
15 | COCCNc1nc(-c2ccccc2)cc2c1c(N)nn2C | 2% | -3% | 1% | 1% | 4% | 9% | 3% | 0% | 1%
16 | CN1CCN(c2ccc(-c3cc4[nH]nc(N)c4c(=O)[nH]3)cc2)CC1 | 55% | 26% | 11% | 15% | 76% | 74% | 85% | -2% | 17%
17 | Cc1cc2c(c(N)nn2C)c(N2CC[C@H](O)C2)n1 | 2% | -5% | 1% | 8% | 5% | 1% | 3% | 2% | -2%
18 | Cc1cc2nc(N)nc(N)c2c(=O)[nH]1 | 26% | -4% | 3% | 8% | 10% | 12% | 12% | 9% | 0%
19 | Nc1n[nH]c2cc(-c3ccc(N4CCOCC4)cc3)[nH]c(=O)c12 | 55% | 16% | 11% | 15% | 63% | 44% | 74% | -3% | 6%
20 | Nc1n[nH]c2cc(-c3ccncc3)[nH]c(=O)c12 | 37% | 22% | 13% | 29% | 39% | 37% | 46% | 38% | 9%
21 | Cc1cc2c(c(NS(C)(=O)=O)nn2C)c(=O)[nH]1 | 1% | -6% | 0% | 8% | 1% | 4% | -2% | 3% | -6%
22 | COc1ccc(-c2cc3c(c(N)nn3C)c(=O)[nH]2)cc1 | 51% | 18% | 16% | 36% | 49% | 46% | 62% | 16% | 5%
23 | COc1ccc(S(=O)(=O)Nc2nn(C)c3cc(C)[nH]c(=O)c23)c(OC)c1 | 2% | -2% | 1% | 14% | -1% | -1% | 2% | 1% | 2%
24 | COc1ccc(-c2cc3nn(-c4ccccc4)c(N)c3c(=O)[nH]2)cc1 | 7% | 4% | 12% | 28% | 90% | 75% | 89% | 3% | 0%
